# How the values were obtained:
# [1] = molecular target: T1, Prostaglandin G/H synthase 1 (Ovis aries, UniProt P05979); assay: Inhibition of ovine COX1 assessed as reduction in Prostaglandin production by enzyme immunoassay
# T1 sequence (P05979 whole entry): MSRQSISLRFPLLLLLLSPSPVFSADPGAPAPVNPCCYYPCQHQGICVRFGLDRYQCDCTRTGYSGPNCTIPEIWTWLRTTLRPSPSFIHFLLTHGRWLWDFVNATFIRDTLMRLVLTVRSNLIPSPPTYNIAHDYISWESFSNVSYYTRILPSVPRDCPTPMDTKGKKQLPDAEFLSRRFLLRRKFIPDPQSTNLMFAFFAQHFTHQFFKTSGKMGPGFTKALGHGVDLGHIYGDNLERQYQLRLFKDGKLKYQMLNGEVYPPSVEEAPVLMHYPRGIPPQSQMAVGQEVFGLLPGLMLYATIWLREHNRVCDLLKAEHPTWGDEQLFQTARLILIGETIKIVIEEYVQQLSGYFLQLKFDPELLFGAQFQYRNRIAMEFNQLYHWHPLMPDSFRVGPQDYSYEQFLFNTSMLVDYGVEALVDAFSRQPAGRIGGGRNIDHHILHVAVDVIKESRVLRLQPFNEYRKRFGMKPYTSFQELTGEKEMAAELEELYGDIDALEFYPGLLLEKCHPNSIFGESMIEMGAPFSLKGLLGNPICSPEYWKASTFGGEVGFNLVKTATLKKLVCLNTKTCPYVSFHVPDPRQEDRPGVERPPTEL
# Procedure, shortened: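 Enzyme immunoassay kit with ovine COX-1 (human recombinant COX-2 also supplied). Colour intensity read spectrophotometrically; signal is proportional to PG tracer bound to the well and inversely proportional to free PG in the well. Inhibition calculated against control incubations. IC50 taken from the log concentration vs % inhibition curve.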
# [2] = tested on: Rattus norvegicus; assay: Anti-inflammatory activity against carrageenan-induced Wistar albino rat paw edema model assessed as paw edema volume at 20 mg/kg, po pretreated for 30 mins followed by carrageenan-challenge measured immediately by plethysmographic method (reference value: 0.7 ml); assay type: functional
# [3] = tested on: Rattus norvegicus; assay: Anti-inflammatory activity against carrageenan-induced Wistar albino rat paw edema model assessed as paw edema volume at 20 mg/kg, po pretreated for 30 mins followed by carrageenan-challenge measured after 3 hrs by plethysmographic method (reference value: 1.14 ml); assay type: functional
# [4] = tested on: Rattus norvegicus; assay: Anti-inflammatory activity against carrageenan-induced Wistar albino rat paw edema model assessed as inhibition of paw edema at 20 mg/kg, po pretreated for 30 mins followed by carrageenan-challenge measured at 1 hr interval for 3 hrs by plethysmographic method relative to control; assay type: functional
# Procedure, shortened: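 Wistar albino rats housed at 25-28 °C, 50–65% relative humidity, 12 h light/dark cycle; five per group. Oral dosing; control group given an equivalent volume of normal saline. Half an hour later, 0.1 ml of 1.0% w/v carrageenan in 0.9% saline injected into the sub-plantar tissue of the hind paw. […] Values taken at 3 h as mean ± SEM; Tukey's test versus control.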
# [5] = tested on: Rattus norvegicus; assay: Ulcerogenicity in Wistar albino rat assessed as severity index at 60 mg/kg, po measured after 6 hrs; assay type: toxicity, organism-based; conditions: in vivo
SMILES,IC50 [1] [µM],Activity [2] [mL],Activity [3] [mL],inhibition in vivo at 20 mg/kg [4] [%],UI [5]
COc1ccc(-c2nc3cc(NC(=O)c4cc([N+](=O)[O-])ccc4Cl)ccc3o2)cc1OC,10.2,–,–,–,–
COc1ccc(-c2nc3cc(NC(=O)c4ccc(Cl)cc4)ccc3o2)cc1OC,7.32,–,–,–,–
COc1ccc(-c2nc3cc(NC(=O)c4cccc(Cl)c4)ccc3o2)cc1OC,8.82,–,–,–,–
COc1ccc(-c2nc3cc(NC(=O)c4ccccc4Cl)ccc3o2)cc1OC,1.02,0.66,0.74,84.1,0.8
COc1ccc(C(=O)Nc2ccc3oc(-c4ccc(OC)c(OC)c4)nc3c2)cc1OC,8.2,–,–,–,–
COc1ccc(-c2nc3cc(NC(=O)c4cccc(C)c4)ccc3o2)cc1OC,5.21,–,–,–,–
COc1ccc(-c2nc3cc(NC(=O)c4ccc(O)cc4)ccc3o2)cc1OC,58.2,–,–,–,–
COc1cc(OC)cc(C(=O)Nc2ccc3oc(-c4ccc(OC)c(OC)c4)nc3c2)c1,6.02,0.67,0.81,68.2,2.1
COc1ccc(-c2nc3cc(NC(=O)c4ccc([N+](=O)[O-])cc4Cl)ccc3o2)cc1OC,5.15,0.71,0.77,72.7,1
COc1ccc(-c2nc3cc(NC(=O)c4ccc(C)cc4)ccc3o2)cc1OC,7.84,–,–,–,–
COc1ccc(-c2nc3cc(NC(=O)c4ccc([N+](=O)[O-])cc4)ccc3o2)cc1OC,3.23,0.71,0.8,79.5,1.8
COc1ccc(-c2nc3cc(NC(=O)c4ccccc4)ccc3o2)cc1OC,6.2,–,–,–,–
COc1ccc(-c2nc3cc(NC(=O)c4ccccc4Br)ccc3o2)cc1OC,10.1,–,–,–,–
COc1ccc(-c2nc3cc(NC(=O)c4ccccc4C)ccc3o2)cc1OC,9.21,–,–,–,–
COc1ccc(-c2nc3cc(NC(=O)c4cccc([N+](=O)[O-])c4)ccc3o2)cc1OC,5.52,0.57,0.77,54.5,–
COc1ccc(C(=O)Nc2ccc3oc(-c4ccc(OC)c(OC)c4)nc3c2)cc1,16.3,–,–,–,–
CC(C)Cc1ccc(C(C)C(=O)O)cc1 (configuration not stated) [IBUPROFEN],–,–,–,65.9,2.2

# Reference: ChEMBL document CHEMBL4184229, “Synthesis, biological evaluation and docking study of a new series of di-substituted benzoxazole derivatives as selective COX-2 inhibitors and anti-inflammatory agents” (Bioorg Med Chem, 2018)
